Experimental findings from ChEMBL document CHEMBL3046475, “Inhibition of tobacco bacterial wilt with sulfone derivatives containing an 1,3,4-oxadiazole moiety” (J Agric Food Chem, 2012) are described below.

In test [1] the test system is Ralstonia solanacearum. The test is described as follows: Antibacterial activity against Ralstonia solanacearum in tobacco plant assessed as plant morbidity at 500 ug/ml measured after 14 days of spraying under green house conditions. Type of test: functional. In outline: (§1)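 Tobacco seedlings were raised by floating cultivation at 25 °C for 30 d, then transplanted at about the three-leaf stage into pots of 500 g soil, one plant per pot. Plants were sprayed with compound solutions. Morbidity and disease index were recorded per a standard disease investigation and classification protocol at 7, 14 and 21 d, with blank and negative controls.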

Test [2] concerns Ralstonia solanacearum. The test can be described thus: Antibacterial activity against Ralstonia solanacearum in tobacco plant assessed as disease index at 500 ug/ml measured after 7 days of spraying under green house conditions. Type of test: functional. Put shortly:
as §1

Test [3] relates to Ralstonia solanacearum. The test is described as follows: Antibacterial activity against Ralstonia solanacearum in tobacco field assessed as inhibition of disease at 405 g/ha measured after 21 days of spraying. It counts as functional. Put shortly: (§2)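 Field trial with foliar spraying, scored 7, 14 and 21 d after treatment. Disease index = (4W + 3X + 2Y + Y)/4A from the plant disease classification sums. Inhibition % = (CK − PT1)/CK × 100, where CK is an untreated blank field. Statistics by ANOVA.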

Test [4] deals with Ralstonia solanacearum. The test is described as follows: Antibacterial activity against Ralstonia solanacearum in tobacco plant assessed as plant morbidity at 500 ug/ml measured after 7 days of spraying under green house conditions. Type of test: functional. Put shortly: as §1
In test [5] the test system is Ralstonia solanacearum. The test can be described thus: Antibacterial activity against Ralstonia solanacearum in tobacco plant assessed as disease index at 500 ug/ml measured after 14 days of spraying under green house conditions. Type of test: functional. Put shortly:
as §1

Test [6] has as its system Ralstonia solanacearum. The test can be described thus: Antibacterial activity against Ralstonia solanacearum in tobacco plant assessed as disease index at 500 ug/ml measured after 21 days of spraying under green house conditions. Type of test: functional. In outline:
as §1

Test [7] deals with Ralstonia solanacearum. The test is described as follows: Antibacterial activity against Ralstonia solanacearum in tobacco field assessed as inhibition of disease at 405 g/ha measured after 14 days of spraying. Type of test: functional. Put shortly: as §2
In test [8] the test system is Ralstonia solanacearum. The test is described as follows: Antibacterial activity against Ralstonia solanacearum assessed as growth inhibition at 200 ug/ml by turbidometer test (beneficial crop tobacco plant). It counts as functional.
For test [9], the system named is Ralstonia solanacearum. The test can be described thus: Antibacterial activity against Ralstonia solanacearum assessed as growth inhibition at 500 ug/ml by turbidometer test (beneficial crop tobacco plant). Type of test: functional.
Test [10] has as its system Ralstonia solanacearum. The test is described as follows: Antibacterial activity against Ralstonia solanacearum in tobacco plant assessed as plant morbidity at 500 ug/ml measured after 21 days of spraying under green house conditions. Type of test: functional. In outline:
as §1

Test [11] relates to Ralstonia solanacearum. The test can be described thus: Antibacterial activity against Ralstonia solanacearum in tobacco plant assessed as control efficacy at 500 ug/ml measured after 7 days of spraying under green house conditions. It counts as functional. In outline:
as §1

Test [12] has as its system Ralstonia solanacearum. The test is described as follows: Antibacterial activity against Ralstonia solanacearum in tobacco plant assessed as control efficacy at 500 ug/ml measured after 21 days of spraying under green house conditions. It counts as functional. In outline: as §1
The test system of test [13] is Ralstonia solanacearum. The test can be described thus: Antibacterial activity against Ralstonia solanacearum in tobacco plant assessed as control efficacy at 500 ug/ml measured after 14 days of spraying under green house conditions. Type of test: functional. In outline: as §1
The test system of test [14] is Ralstonia solanacearum. The test is described as follows: Antibacterial activity against Ralstonia solanacearum in tobacco field assessed as inhibition of disease at 405 g/ha measured after 7 days of spraying. It counts as functional. In outline:
as §2

Test [15] has as its system Ralstonia solanacearum. The test is described as follows: Antibacterial activity against Ralstonia solanacearum assessed as growth inhibition by turbidometer test (beneficial crop tobacco plant). It counts as functional, organism-based.
Test [16] concerns Ralstonia solanacearum. The test is described as follows: Antibacterial activity against Ralstonia solanacearum in tobacco field assessed as inhibition of disease at 540 g/ha measured after 7 days of spraying. Type of test: functional, organism-based. In outline: as §2
For test [17], the system named is Ralstonia solanacearum. The test can be described thus: Antibacterial activity against Ralstonia solanacearum in tobacco field assessed as inhibition of disease at 540 g/ha measured after 14 days of spraying. It counts as functional, organism-based. In outline: as §2
In test [18] the test system is Ralstonia solanacearum. The test is described as follows: Antibacterial activity against Ralstonia solanacearum in tobacco field assessed as inhibition of disease at 540 g/ha measured after 21 days of spraying. It counts as functional, organism-based. In outline:
as §2

Where [19] appears, read: Ralstonia solanacearum, read-out: EC50.

≈ marks a conversion by molar mass, not a printed value.

What is called inhibition is the relative decrease from the control value, in per cent. Broadly, the EC50 is the concentration needed to bring the measured effect to its halfway point. Turning to `CCS(=O)(=O)c1nnc(-c2ccc(F)cc2)o1`, the Activity in test [1] was determined as 60%; in test [2], 13.3%; in [4], 13.3%; in [5] it was 40%; in test [6], 61.7%; in [10] it was 100%. For the same compound, the “inhibition (INH)” value in test [3] was determined as 71.9%; in test [7], 68.8%; in test [14] it was 65.3%. Moreover, the inhibition at 200 µg/mL in [8] stood at 100%. For the same compound, the inhibition at 500 µg/mL in test [9] was determined as 100%. Besides, the Efficacy in [11] was found to be 85.5%; in [12], 38.3%; in test [13], 59.3%. Besides, the concentration giving a half-maximal response (EC50) in [15] (setting [19]) amounted to 32.1 µg/mL (≈ 125 µM).
For the compound `CCS(=O)(=O)c1nnc(-c2ccc(F)c(F)c2)o1`, the inhibition at 200 µg/mL in test [8] came to 46.7%. In addition, the inhibition at 500 µg/mL in test [9] is 52%.
On the same counts, the results for `CCS(=O)(=O)c1nnc(-c2ccc(C)cc2)o1` are 15% and 39%.
For `CCS(=O)(=O)c1nnc(-c2cccc(F)c2)o1`, the inhibition at 200 µg/mL in test [8] was found to be 100%. The inhibition at 500 µg/mL in [9] is 100%. In addition, the EC50 in test [15] (setting [19]) worked out at 47.9 µg/mL (≈ 187 µM).
With `COc1ccc(-c2nnc(S(C)(=O)=O)o2)cc1OC`, the inhibition at 200 µg/mL in [8] was 6%. The inhibition at 500 µg/mL in test [9] was determined as 10.1%.
In the case of Saisentong, the Activity in [1] amounted to 73.3%; in [2], 6.7%; in test [4], 6.7%; in test [5], 40%; in test [6], 78.3%; in test [10] it was 100%. Besides, the inhibition is 61.2% in test [16]; 71.1% in [17]; 67.3% in test [18]; 100% in test [8]; 100% in [9]. Further, the Efficacy in test [11] is 92.7%; in test [12], 21.7%; in [13], 59.3%.
`CCS(=O)(=O)c1nnc(Cc2ccc(Cl)cc2)o1`: the inhibition at 200 µg/mL in test [8] came to 18.7%. Further, the inhibition at 500 µg/mL in test [9] amounted to 31.4%.
In the case of COPPER HYDROXIDE [listing 1 of 2 here], the Activity in test [1] came out at 100%; in [2], 53.3%; in test [4] it was 50.3%; in [5], 95%; in [6] it was 100%; in test [10], 100%. In addition, the Efficacy in test [11] was 41.9%; in test [12] it was 0%; in test [13], 3.4%.
As for `CS(=O)(=O)c1nnc(Cc2ccc(Cl)cc2)o1`, the inhibition at 200 µg/mL in test [8] stood at 19.2%. In addition, the inhibition at 500 µg/mL in [9] was 31%.
In the case of `CCS(=O)(=O)c1nnc(-c2ccc(F)cc2F)o1`, in [8], the inhibition at 200 µg/mL is 92.3%. For the same compound, the inhibition at 500 µg/mL in test [9] was found to be 100%. Moreover, the EC50 in test [15] (setting [19]) is 60.3 µg/mL (≈ 220 µM).
On to COPPER HYDROXIDE [listing 2 of 2 here], for which the EC50 in test [15] came out at 45.9 µg/mL.
For `CCS(=O)(=O)c1nnc(-c2ccc(OC)c(OC)c2)o1`, in [8], the inhibition at 200 µg/mL stood at 2.8%. Further, the inhibition at 500 µg/mL in test [9] worked out at 9.3%.
On the same counts, the results for `CS(=O)(=O)c1nnc(-c2ccccc2Br)o1` are 9.9% and 14.2%.
For `CCS(=O)(=O)c1nnc(-c2ccccc2)o1`, the Activity in test [1] is on record as 100%; in test [2], 60%; in test [4] it was 60%; in test [5] it was 86.7%; in test [6], 91.7%; in test [10], 100%. Moreover, the inhibition at 200 µg/mL in test [8] amounted to 100%. In test [9], the inhibition at 500 µg/mL amounted to 100%. For the same compound, the values for the Efficacy in test [11], in test [12] and in test [13] were 34.6%, 8.3% and 12%, respectively. Further, the EC50 in test [15] (setting [19]) was found to be 39.8 µg/mL (≈ 167 µM).
Take `CCS(=O)(=O)c1nnc(-c2ccc(Cl)c([N+](=O)[O-])c2)o1`: the inhibition at 200 µg/mL in test [8] is 17%. For the same compound, the inhibition at 500 µg/mL in [9] was 46%.
For `CS(=O)(=O)c1nnc(-c2ccc(F)c(F)c2)o1` the same measures were 11.1% and 12%.
On the same counts, the results for `CS(=O)(=O)c1nnc(-c2ccc(Cl)c([N+](=O)[O-])c2)o1` are 0% and 20.1%.
